Data from ChEMBL document CHEMBL1126036, “Quinolone antibacterial agents. Synthesis and structure-activity relationships of a series of amino acid prodrugs of racemic and chiral 7-(3-amino-1-pyrrolidinyl)quinolones. Highly soluble quinolone prodrugs with in vivo pseudomonas activity” (J Med Chem, 1992).

Legend:
Staphylococcus aureus [1] = experiment: In vitro antibacterial activity against gram positive Staphylococcus aureus H-228.; assay type: functional
[2] = target: DNA gyrase (Escherichia coli) (UniProt P0AES6+P0AES4); experiment: In vitro concentration inhibiting DNA gyrase induced cleavage in Escherichia coli H560.; assay type: functional
Summary of the method: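 DNA gyrase test run as described in earlier work. The value is the drug concentration (µg/mL) needed to cause DNA cleavage.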

Streptococcus pneumoniae [3] = experiment: In vivo potency against acute systemic infection in mouse caused by Streptococcus pneumoniae SV-1 on subcutaneous injection.; assay type: functional; settings: sc, read-out: PD50
Summary of the method: (§1)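 Acute systemic mouse infection. A single subcutaneous dose was injected at the time of challenge. Potency is reported as the median protective dose (PD50, mg/kg), determined by earlier published methods.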

[4] = Solubility (at pH 7.4); assay type: physicochemical; settings: buffer, read-out: S
Summary of the method: (§2)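 Solubility was measured either from HPLC peak areas at equilibrium or by a conventional weight-per-volume method. All solutions were held for 24 h before measurement.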

[5] = Solubility (in 0.1 N HCl); assay type: physicochemical; settings: read-out: S; summary of the method: as §2
Pseudomonas aeruginosa = experiment: In vitro antibacterial activity against gram negative Pseudomonas aeruginosa UI-18.; assay type: functional
Escherichia coli [6] = experiment: In vivo potency against acute systemic infection in mouse caused by Escherichia coli Vogel on oral administration by gavage.; assay type: functional; settings: read-out: PD50
Summary of the method: (§3)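 Acute systemic mouse infection. A single oral dose was given by gavage at the time of challenge. Potency is reported as the median protective dose (PD50, mg/kg), determined by earlier published methods.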

Streptococcus pneumoniae [7] = experiment: In vivo potency against acute systemic infection in mouse caused by Streptococcus pneumoniae SV-1 on oral administration by gavage.; assay type: functional; settings: read-out: PD50; summary of the method: as §3
[8] = Aqueous solubility; assay type: physicochemical; settings: water (aqueous); read-out: S; summary of the method: as §2
Escherichia coli [9] = experiment: In vitro antibacterial activity against gram negative Escherichia coli Vogel.; assay type: functional
Enterococcus faecalis = experiment: In vitro antibacterial activity against gram positive Enterococcus faecalis MGH-2.; assay type: functional
Klebsiella pneumoniae = experiment: In vitro antibacterial activity against gram negative Klebsiella pneumoniae MGH-2.; assay type: functional
Staphylococcus aureus [10] = experiment: In vitro antibacterial activity against gram positive Staphylococcus aureus UC76.; assay type: functional
Providencia rettgeri = experiment: In vitro antibacterial activity against gram negative Providencia rettgeri M-1771.; assay type: functional
Streptococcus pyogenes = experiment: In vitro antibacterial activity against gram positive Streptococcus pyogenes C-203.; assay type: functional
Enterobacter cloacae = experiment: In vitro antibacterial activity against gram negative Enterobacter cloacae MA 2646.; assay type: functional
[11] = Solubility (at pH 4); assay type: physicochemical; settings: buffer, read-out: S; summary of the method: as §2
Escherichia coli [12] = experiment: In vivo potency against acute systemic infection in mouse caused by Escherichia coli vogel on subcutaneous injection.; assay type: functional; settings: sc, read-out: PD50; summary of the method: as §1
Streptococcus pneumoniae [13] = experiment: In vitro antibacterial activity against gram positive Streptococcus pneumoniae SV-1.; assay type: functional

SMILES	MIC (Staphylococcus aureus [1])	Cleavage [2]	ED50 (Streptococcus pneumoniae [3])	solubility [4]	solubility [5]	MIC (Pseudomonas aeruginosa)	ED50 (Escherichia coli [6])	ED50 (Streptococcus pneumoniae [7])	solubility [8]	MIC (Escherichia coli [9])	MIC (Enterococcus faecalis)	MIC (Klebsiella pneumoniae)	MIC (Staphylococcus aureus [10])	MIC (Providencia rettgeri)	MIC (Streptococcus pyogenes)	MIC (Enterobacter cloacae)	solubility [11]	ED50 (Escherichia coli [12])	MIC (Streptococcus pneumoniae [13])
C[C@H](N)C(=O)N[C@H]1CCN(c2c(F)cc3c(=O)c(C(=O)O)cn(C4CC4)c3c2F)C1.Cl.O	0.1 µg/mL	2.5 µg/mL	9 mg/kg	0.07 mg/mL	5.4 mg/mL	0.1 µg/mL	1 mg/kg	25 mg/kg	33 mg/mL	0.1 µg/mL	0.1 µg/mL	0.2 µg/mL	0.025 µg/mL	0.2 µg/mL	0.1 µg/mL	0.1 µg/mL	19 mg/mL	0.4 mg/kg	0.1 µg/mL
Cl.N[C@@H](Cc1ccccc1)C(=O)NC1CCN(c2c(F)cc3c(=O)c(C(=O)O)cn(C4CC4)c3c2F)C1.O (some centres not stated)	3.1 µg/mL	7.5 µg/mL			7.2 mg/mL	25 µg/mL	5 mg/kg		31 mg/mL	0.8 µg/mL	25 µg/mL	1.6 µg/mL	1.6 µg/mL	3.1 µg/mL	> 25 µg/mL	1.6 µg/mL	21 mg/mL	1 mg/kg	> 25 µg/mL
C[C@H](N)C(=O)N[C@@H]1CCN(c2c(F)cc3c(=O)c(C(=O)O)cn(C4CC4)c3c2F)C1.Cl.O	0.8 µg/mL	2.5 µg/mL	19 mg/kg	0.07 mg/mL	6 mg/mL	3.1 µg/mL	1 mg/kg	25 mg/kg	29 mg/mL	0.4 µg/mL	0.8 µg/mL	0.8 µg/mL	0.2 µg/mL	0.8 µg/mL	0.4 µg/mL	0.2 µg/mL	30 mg/mL	0.6 mg/kg	0.4 µg/mL
Cl.NCC(=O)NC1CCN(c2nc3c(cc2F)c(=O)c(C(=O)O)cn3C2CC2)C1.O (configuration not stated)	1.6 µg/mL	2.5 µg/mL	10 mg/kg		67 mg/mL	3.1 µg/mL		37 mg/kg	> 200 mg/mL	0.2 µg/mL	0.8 µg/mL	0.4 µg/mL	0.4 µg/mL	0.8 µg/mL	0.1 µg/mL	0.4 µg/mL	> 200 mg/mL		0.8 µg/mL
C[C@@H](N)C(=O)NC1CCN(c2cc3c(cc2F)c(=O)c(C(=O)O)cn3C2CC2)C1.Cl.O (some centres not stated)	0.4 µg/mL	1 µg/mL	3.1 mg/kg	0.24 mg/mL	> 100 mg/mL	1.6 µg/mL	> 100 mg/kg	> 100 mg/kg	> 100 mg/mL	0.8 µg/mL	0.2 µg/mL	0.8 µg/mL	0.05 µg/mL	1.6 µg/mL	0.013 µg/mL	0.8 µg/mL	> 100 mg/mL	4.1 mg/kg	0.025 µg/mL
C[C@@H](N)C(=O)NC1CCN(c2c(F)cc3c(=O)c(C(=O)O)cn(C4CC4)c3c2F)C1.Cl.O (some centres not stated)	0.05 µg/mL	2.5 µg/mL	1 mg/kg		3.6 mg/mL	1.6 µg/mL	31 mg/kg	> 100 mg/kg	42 mg/mL	0.2 µg/mL	0.025 µg/mL	0.4 µg/mL	0.006 µg/mL	0.8 µg/mL	0.006 µg/mL	0.4 µg/mL	19.4 mg/mL	2 mg/kg	0.013 µg/mL
Cl.N[C@@H]1CCN(c2c(F)cc3c(=O)c(C(=O)O)cn(C4CC4)c3c2F)C1.O	0.05 µg/mL	0.5 µg/mL	9 mg/kg			0.1 µg/mL	0.9 mg/kg	14 mg/kg	11 mg/mL	0.013 µg/mL	0.05 µg/mL	0.013 µg/mL	0.006 µg/mL	0.025 µg/mL	0.05 µg/mL	0.006 µg/mL		0.2 mg/kg	0.025 µg/mL
Cl.NCC(=O)NC1CCN(c2cc3c(cc2F)c(=O)c(C(=O)O)cn3C2CC2)C1.O (configuration not stated)	3.1 µg/mL	2.5 µg/mL	18 mg/kg	0.22 mg/mL	> 100 mg/mL	1.6 µg/mL	6.3 mg/kg	> 100 mg/kg	> 100 mg/mL	0.4 µg/mL	1.6 µg/mL	0.8 µg/mL	0.4 µg/mL	1.6 µg/mL	0.1 µg/mL	0.4 µg/mL	> 100 mg/mL	1.1 mg/kg	0.4 µg/mL
